Reference: ChEMBL document CHEMBL4138199, “Microwave-promoted facile access to 4-aminoquinoline-phthalimides: Synthesis and anti-plasmodial evaluation” (Eur J Med Chem, 2018)

Columns and labels:
[1] = test system: J774; experiment: Cytotoxicity against mouse J774 cells assessed as decrease in cell survival after 24 hrs by fluorimetric method; assay type: cell-based; settings: J774, 24 h
Method in brief: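 J774 murine macrophages grown in DMEM with 10% de-complemented fetal calf serum under 5% CO2. Fluorescence read at 540 nm excitation and 590 nm emission. Percent survival is compound-well fluorescence divided by that of control wells with cells in a DMSO dilution series (1% to 0.03125% v/v).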

[2] = test system: Plasmodium falciparum; experiment: Antiplasmodial activity against ring-stage of chloroquine-resistant/mefloquine-sensitive Plasmodium falciparum W2 assessed as parasite growth inhibition after 48 hrs by YOYO-1 dye-based flow cytometric method; assay type: functional, organism-based; settings: W2, 48 h
Method in brief: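 Parasites grown in RPMI-1640 with 10% human serum and synchronized with 5% D-sorbitol. Ring-stage cultures exposed 48 h to graded compound levels (DMSO ≤0.1%), then fixed 48 h in 1% formaldehyde/PBS pH 7.4 at room temperature. Stained with 1 nM YOYO-1 in 0.1% Triton X-100/PBS; parasitemia by flow cytometry. IC50 from non-linear fit of % control parasitemia, duplicate experiments.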

[3] = Selectivity index, ratio of IC50 for mouse J774 cells to IC50 for ring-stage of chloroquine-resistant/mefloquine-sensitive Plasmodium falciparum W2; assay type: toxicity; settings: read-out: Ratio IC50

O=C1c2c(Br)c(Br)c(Br)c(Br)c2C(=O)N1CCCCCCNc1ccnc2cc(Cl)ccc12
IC50 [1]: 29.1 µM
IC50 [2]: 0.1 µM
selectivity ratio [3]: 291

O=C1c2c(Cl)c(Cl)c(Cl)c(Cl)c2C(=O)N1CCCCCCNc1ccnc2cc(Cl)ccc12
IC50 [2]: 0.46 µM

O=C1c2cccc([N+](=O)[O-])c2C(=O)N1CCCCCCNc1ccnc2cc(Cl)ccc12
IC50 [2]: 0.15 µM

O=C1c2ccccc2C(=O)N1CCNc1ccnc2cc(Cl)ccc12
IC50 [2]: 1.11 µM

O=C1c2c(Cl)c(Cl)c(Cl)c(Cl)c2C(=O)N1CCCCNc1ccnc2cc(Cl)ccc12
IC50 [2]: 0.27 µM

O=C1c2c(Br)c(Br)c(Br)c(Br)c2C(=O)N1CCNc1ccnc2cc(Cl)ccc12
IC50 [2]: 0.4 µM

O=C1c2ccc(F)cc2C(=O)N1CCCCCCNc1ccnc2cc(Cl)ccc12
IC50 [1]: 15.2 µM
IC50 [2]: 0.12 µM
selectivity ratio [3]: 126

O=C1c2c(Br)c(Br)c(Br)c(Br)c2C(=O)N1CCCCNc1ccnc2cc(Cl)ccc12
IC50 [2]: 0.19 µM

O=C1c2cccc(F)c2C(=O)N1CCNc1ccnc2cc(Cl)ccc12
IC50 [2]: 4.73 µM

O=C1c2ccc(F)cc2C(=O)N1CCNc1ccnc2cc(Cl)ccc12
IC50 [2]: 4.56 µM

C[C@@H]1CC[C@H]2[C@@H](C)C(=O)O[C@@H]3O[C@@]4(C)CC[C@@H]1[C@]32OO4 [ARTEMISININ]
IC50 [2]: 0.007 µM

O=C1c2ccccc2C(=O)N1CCCCNc1ccnc2cc(Cl)ccc12
IC50 [2]: 0.37 µM

O=C1c2cccc([N+](=O)[O-])c2C(=O)N1CCNc1ccnc2cc(Cl)ccc12
IC50 [2]: 7.55 µM

O=C1c2c(Cl)c(Cl)c(Cl)c(Cl)c2C(=O)N1CCNc1ccnc2cc(Cl)ccc12
IC50 [2]: 0.21 µM

O=C1c2ccc(F)cc2C(=O)N1CCCNc1ccnc2cc(Cl)ccc12
IC50 [2]: 1.19 µM

O=C1c2c(Cl)c(Cl)c(Cl)c(Cl)c2C(=O)N1CCCNc1ccnc2cc(Cl)ccc12
IC50 [2]: 0.57 µM

O=C1c2ccc(F)cc2C(=O)N1CCCCCCCCNc1ccnc2cc(Cl)ccc12
IC50 [2]: 0.17 µM

O=C1c2cccc(F)c2C(=O)N1CCCCCCNc1ccnc2cc(Cl)ccc12
IC50 [2]: 0.24 µM

O=C1c2cccc(F)c2C(=O)N1CCCNc1ccnc2cc(Cl)ccc12
IC50 [2]: 3.96 µM

O=C1c2ccccc2C(=O)N1CCCCCCCCNc1ccnc2cc(Cl)ccc12
IC50 [2]: 0.14 µM

O=C1c2ccc(F)cc2C(=O)N1CCCCNc1ccnc2cc(Cl)ccc12
IC50 [2]: 0.42 µM

O=C1c2ccccc2C(=O)N1CCCCCCNc1ccnc2cc(Cl)ccc12
IC50 [1]: 14.3 µM
IC50 [2]: 0.11 µM
selectivity ratio [3]: 130

O=C1c2c(Br)c(Br)c(Br)c(Br)c2C(=O)N1CCCNc1ccnc2cc(Cl)ccc12
IC50 [2]: 3.76 µM

O=C1c2cccc(F)c2C(=O)N1CCCCNc1ccnc2cc(Cl)ccc12
IC50 [2]: 0.64 µM

O=C1c2cccc(F)c2C(=O)N1CCCCCCCCNc1ccnc2cc(Cl)ccc12
IC50 [1]: 28.2 µM
IC50 [2]: 0.12 µM
selectivity ratio [3]: 235

O=C1c2ccccc2C(=O)N1CCCNc1ccnc2cc(Cl)ccc12
IC50 [2]: 1.51 µM
